Data published in ChEMBL document CHEMBL1149489, “Synthesis and biological evaluation of benzamides and benzamidines as selective inhibitors of VEGFR tyrosine kinases” (Bioorg Med Chem Lett, 2006).
The source made the active and inactive calls. The calls are words filed in the database; no cut-off is given here.

Target: Epidermal growth factor receptor (Homo sapiens) (UniProt P00533)
Test: Inhibition of EGFR at 10 uM
Summary of the method: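 ELISA autophosphorylation-type assay. Wells were coated overnight at 4 °C with 50 µg/ml poly(Glu:Tyr, 4:1) in PBS. The kinase reaction ran 20 min in 50 mM HEPES, 125 mM NaCl, 10 mM MgCl2, pH 7.4, with 100 µM ATP and compound at 10 µM. Phosphotyrosine was detected with HRP anti-phosphotyrosine antibody and TMB, acid-stopped, and read at A450.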

Sequence of Epidermal growth factor receptor (Homo sapiens) (P00533 whole entry): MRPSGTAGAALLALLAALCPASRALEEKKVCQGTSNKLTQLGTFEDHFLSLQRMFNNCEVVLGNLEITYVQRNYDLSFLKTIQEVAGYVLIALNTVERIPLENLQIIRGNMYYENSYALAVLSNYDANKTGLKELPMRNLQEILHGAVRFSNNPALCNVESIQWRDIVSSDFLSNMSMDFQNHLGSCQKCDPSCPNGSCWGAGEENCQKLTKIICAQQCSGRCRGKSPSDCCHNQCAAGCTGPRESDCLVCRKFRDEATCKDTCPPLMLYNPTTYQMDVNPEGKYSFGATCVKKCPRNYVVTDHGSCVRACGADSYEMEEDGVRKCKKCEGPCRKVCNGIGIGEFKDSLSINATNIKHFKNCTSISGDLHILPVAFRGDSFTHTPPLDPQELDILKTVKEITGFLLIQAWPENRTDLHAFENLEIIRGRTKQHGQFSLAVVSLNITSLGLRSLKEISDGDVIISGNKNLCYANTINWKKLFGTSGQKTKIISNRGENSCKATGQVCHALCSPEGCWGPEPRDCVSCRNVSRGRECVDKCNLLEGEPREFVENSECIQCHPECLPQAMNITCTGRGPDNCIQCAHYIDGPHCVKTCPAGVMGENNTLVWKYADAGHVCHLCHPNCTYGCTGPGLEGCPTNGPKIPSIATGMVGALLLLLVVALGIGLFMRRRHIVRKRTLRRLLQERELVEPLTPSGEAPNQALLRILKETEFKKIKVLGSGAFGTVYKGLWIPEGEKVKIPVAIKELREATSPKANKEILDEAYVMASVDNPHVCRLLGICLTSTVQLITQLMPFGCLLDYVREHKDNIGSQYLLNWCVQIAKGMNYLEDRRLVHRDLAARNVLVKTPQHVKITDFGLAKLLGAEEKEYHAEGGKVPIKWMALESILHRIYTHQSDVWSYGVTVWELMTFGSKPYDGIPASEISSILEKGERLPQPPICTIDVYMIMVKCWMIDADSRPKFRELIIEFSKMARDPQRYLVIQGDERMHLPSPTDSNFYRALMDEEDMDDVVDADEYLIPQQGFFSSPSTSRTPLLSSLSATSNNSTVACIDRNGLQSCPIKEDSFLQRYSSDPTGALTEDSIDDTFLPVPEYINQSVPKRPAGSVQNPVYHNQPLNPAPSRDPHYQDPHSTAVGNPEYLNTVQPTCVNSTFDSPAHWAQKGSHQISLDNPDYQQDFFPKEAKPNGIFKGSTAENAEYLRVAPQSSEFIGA

| Activity | SMILES |
| --- | --- |
| inactive | COc1cc(OCc2ccncc2)c(C(=N)Nc2ccccc2C(F)(F)F)cc1OC |
| inactive | N=C(Nc1ccccc1Cl)c1ccccc1NCc1ccncc1 |
| inactive | COc1cc(NCc2ccncc2)c(C(=O)Nc2ncccn2)cc1OC |
| inactive | O=C(Nc1cnccn1)c1ccccc1NCc1ccncc1 |
| inactive | COc1cc(OCc2ccncc2)c(C(=O)Nc2ccccc2Cl)cc1OC |
| inactive | N=C(Nc1ccccc1C(F)(F)F)c1ccccc1NCc1ccncc1 |
| inactive | COc1cc(NCc2ccncc2)c(C(=N)Nc2ccc(Cl)cc2)cc1OC |
| inactive | COc1cc(OCc2ccncc2)c(C(=O)Nc2ccccn2)cc1OC |
| inactive | N=C(Nc1ccccc1C(F)(F)F)c1ccccc1OCc1ccncc1 |
| inactive | O=C(Nc1ccccc1Cl)c1ccccc1OCc1ccncc1 |
| inactive | O=C(Nc1ncccn1)c1ccccc1NCc1ccncc1 |
| inactive | COc1cc(NCc2ccncc2)c(C(=N)Nc2ccccc2Cl)cc1OC |
| inactive | COc1cc(NCc2ccncc2)c(C(=O)Nc2ccccn2)cc1OC |
| inactive | COc1cc(OCc2ccncc2)c(C(=N)Nc2ccc(Cl)cc2)cc1OC |
| inactive | COc1cc(OCc2ccncc2)c(C(=O)Nc2ccccc2C(F)(F)F)cc1OC |
| inactive | COc1cc(OCc2ccncc2)c(C(=O)Nc2ncccn2)cc1OC |
| inactive | COc1cc(OCc2ccncc2)c(C(=O)Nc2ccc(Cl)cc2)cc1OC |
| inactive | COc1cc(OCc2ccncc2)c(C(=N)Nc2ccccc2Cl)cc1OC |
| inactive | O=C(Nc1ccccc1C(F)(F)F)c1ccccc1OCc1ccncc1 |
| inactive | COc1cc(NCc2ccncc2)c(C(=N)Nc2ccccc2C(F)(F)F)cc1OC |
| inactive | N=C(Nc1ccc(Cl)cc1)c1ccccc1OCc1ccncc1 |
| inactive | N=C(Nc1ccccc1Cl)c1ccccc1OCc1ccncc1 |
| inactive | COc1cc(OCc2ccncc2)c(C(=O)Nc2cnccn2)cc1OC |
| inactive | COc1cc(NCc2ccncc2)c(C(=O)Nc2cnccn2)cc1OC |
| inactive | N=C(Nc1ccc(Cl)cc1)c1ccccc1NCc1ccncc1 |
| inactive | O=C(Nc1ccccn1)c1ccccc1NCc1ccncc1 |
